KCNK9 inh – KCNK9 potassium channel inhibitors, primary screen, HEK293 cells, thallium flux; Potassium channel subfamily K member 9 (Homo sapiens), Q9NPC2; FluxOR thallium flux fluorescence; stronger effect = lower value; B-score at 10 µM; 310,000 tested, 1.2% active;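 active means ratio B-score over 3 SD below the library mean, with starting fluorescence within 5 SD of its mean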;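 further: negative B-score means less thallium flux so channel inhibition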
Target sequence (Q9NPC2 whole entry, looked up): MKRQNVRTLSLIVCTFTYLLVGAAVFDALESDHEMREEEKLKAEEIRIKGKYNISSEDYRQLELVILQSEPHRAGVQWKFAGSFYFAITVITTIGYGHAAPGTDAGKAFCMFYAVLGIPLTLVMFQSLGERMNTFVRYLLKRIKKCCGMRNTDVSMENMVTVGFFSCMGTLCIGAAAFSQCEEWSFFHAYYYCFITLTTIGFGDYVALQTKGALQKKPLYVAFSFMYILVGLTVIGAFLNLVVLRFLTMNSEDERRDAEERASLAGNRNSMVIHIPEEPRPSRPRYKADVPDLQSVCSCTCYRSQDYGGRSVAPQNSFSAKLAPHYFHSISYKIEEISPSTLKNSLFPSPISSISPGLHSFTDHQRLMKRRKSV
hERG protect – hERG rescue from dofetilide block, primary screen, cell-based, CHO-hERG, FluxOR thallium flux, dofetilide IC70 | AID 1511, 2009 | dofetilide IC70 present | activation (rescue from dofetilide block), less the hit threshold, % at 10 µM | 310,000 tested, 0.51% active;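 active means activation above the mean of controls blocked by dofetilide plus 5 SD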;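 further: thallium influx through hERG after potassium depolarization seen as dye fluorescence rise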
Cl transport mod – KCC2 cotransporter modulators, thallium flux, primary screen, cell-based, HEK293 KCC2, FluoZin-2 fluorescence, MLSMR; Solute carrier family 12 member 5 (Homo sapiens), Q9H2X9; KCC2 cells, thallium flux FluoZin-2 fluorescence; B-score of Tl+ flux slope (higher = more flux/activation; lower = inhibition) at 10 µM; 190,000 tested, 2.2% active;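 active means thallium flux slope and its plate-corrected score both differing from the plate sample mean at a set confidence after two filtering rounds, in either direction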;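 further: slope of fluorescence scaled to starting intensity during 10 to 20 s after thallium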
KCNK3 block – human KCNK3 channel inhibitors, primary screen, CHO cells, FluxOR thallium flux, B-score; Potassium channel subfamily K member 3 (Homo sapiens), O14649; FluxOR fluorescence; stronger effect = lower value; B-score at 10 µM; 340,000 tested, 0.84% active; AID 602410, 2012;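 active means B-score under library mean minus 4 SD, starting fluorescence ratio at most library mean plus 5 SD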;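 further: more negative B-score means stronger inhibition of thallium flux through KCNK3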
KCNQ1 act – potentiators or activators of KCNQ1 channel, primary screen, cell-based, thallium flux, high-throughput | Potassium voltage-gated channel subfamily KQT member 1 (Homo sapiens), P51787 | CHO-K1 KCNQ1, thallium flux FluxOR fluorescence; stronger effect = higher value | B-score at 10 µM | 310,000 tested, 0.35% active | AID 2648, 2010;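 active means fluorescence ratio B-score, a plate-corrected score, at least three library SD, with initial intensity B-score within 5 SD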
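assay system = KCNQ1-transfected CHO-K1 cells | medium = assay buffer with matched DMSO | probe or stimulus = depolarizing K+/Tl+ stimulus, K2SO4 and Tl2SO4 each 12.5 mM in 5x stock | dosing = single dose | incubation = dye 90 min, compound 20 min, room temperature | detection = kinetic FluxOR fluorescence, 10 s baseline plus 110 s post-stimulus | evaluation = ratio B score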
KCNQ1 block – inhibitors of human KCNQ1 channel, primary screen, cell-based, thallium flux, high-throughput | Potassium voltage-gated channel subfamily KQT member 1 (Homo sapiens), P51787 | B-score at 10 µM | 310,000 tested, 1.3% active | CHO-K1 KCNQ1, FluxOR thallium flux fluorescence; stronger effect = higher value;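 active means compounds whose thallium flux B-score, printed positive for inhibition, exceeds three library SD while starting fluorescence stays within three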;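 further: channel opened by potassium depolarization with thallium stimulus after 20 min compound exposure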
KCNK9 block conf – KCNK9 potassium channel inhibitors, confirmation, HEK293 cells, thallium flux, duplicate; shares compounds with KCNK9 inh; FluxOR thallium flux fluorescence; inhibition, % at 10 µM; 4,900 tested, 43% active; AID 492992, 2010;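 active means thallium signal inhibited by more than 5 SD of the compound-free buffer control wells, on both duplicate plates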
Kir21 sel – mouse Kir2.1 channel inhibition, confirmation, selectivity assay for KCNK9 modulator project, cell-based, HEK293, thallium flux; shares compounds with KCNK9 inh; Kir2.1 cells, FluxOR thallium flux fluorescence; inhibition, % at 10 µM; 4,900 tested, 4% active;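 active means thallium signal drop more than 5 SD beyond the mean of the no-compound control wells, seen in both duplicate plates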;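 further: signal is fluorescence rise after thallium addition divided by baseline fluorescence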
KCNK9 uninduced – thallium flux in non-induced HEK293 cells, confirmation, counter-screen for KCNK9 inhibitor project, cell-based, second counter screen, non-induced KCNK9-HEK293; shares compounds with KCNK9 inh; AID 492997, 2010; inhibition, % at 10 µM; FluxOR thallium flux; 4,900 tested, 40% active;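 active means thallium signal drop beyond 5 SD of the untreated control mean, on both duplicate plates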
KCNK3 inh conf – retest of human KCNK3 channel inhibitors, confirmation, CHO cells, FluxOR thallium flux, triplicate; 2,400 tested, 99% active; AID 651638, 2012; ratio percent of control, % at 10 µM; shares compounds with KCNK3 block; FluxOR fluorescence; 0% buffer, 100% carvedilol maximal block;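 active means ratio percent of control, averaged over triplicates, above buffer control mean plus 5 SD, cut at about 64% in these data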;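 further: ratio is the fluorescence rise from min to max over baseline after thallium stimulus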
KCNK3 noninduced – thallium flux inhibition in non-induced cells, primary screen, counter-screen for KCNK3 inhibitor project, cell-based, non-induced KCNK3 line, FluxOR thallium, triplicate; shares compounds with KCNK3 block; non-induced KCNK3 parental cells; stronger effect = lower value; thallium flux ratio (lower = more inhibition) at 10 µM; 2,400 tested, 40% active; AID 651747, 2012;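 active means thallium flux ratio, averaged over three wells, more than 5 SD below the buffer control mean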;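 further: host cells are CHO cells without KCNK3 induction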
Each line names hits and unclear results; the compound was inactive in the other large screens (follow-up assays come after a bar, where shown). An excerpt weighted towards active compounds, which were near 4.1% of everything screened.

CCN(CC)c1ccc2nc3c4ccccc4c(=O)cc-3oc2c1	none (no result: Cl transport mod, KCNK3 block)
Cc1cccn2cc(-c3cccc(NC(=O)c4cccs4)c3)nc12	KCNK9 inh -10, KCNK3 block -12 | KCNK9 block conf 40% | Kir21 sel inactive | KCNK9 uninduced inactive | KCNK3 inh conf 121 | KCNK3 noninduced inactive
COc1ccccc1N(CC(=O)NCCSCc1cccc(C)c1)S(=O)(=O)c1ccccc1	KCNK9 inh -16, KCNK3 block -13, KCNQ1 block 9 (no result: Cl transport mod) | KCNK9 block conf 48% | Kir21 sel inactive | KCNK9 uninduced 28% | KCNK3 inh conf 105 | KCNK3 noninduced inactive
Cc1ccccc1C(=O)Oc1ccc(Cl)cc1C(=S)N1CCOCC1	KCNK9 inh -12, KCNK3 block -9.3 (no result: Cl transport mod) | KCNK9 block conf 56% | Kir21 sel inactive | KCNK9 uninduced 32% | KCNK3 inh conf 114 | KCNK3 noninduced 0.16
CCC(=O)c1ccccc1OCCCN1CCC(Cc2ccccc2)CC1	KCNK3 block -10 (no result: Cl transport mod) | KCNK9 block conf inactive | Kir21 sel inactive | KCNK9 uninduced inactive | KCNK3 inh conf 88 | KCNK3 noninduced 0.13
O=c1cc(CN2CCN(C/C=C/c3ccccc3)CC2)c2cc(O)c(-c3ccccc3)cc2o1	none
O=S(=O)(c1ccccc1)N1CCN=C1SCc1ccccc1Cl	KCNK9 inh -9.7, KCNK3 block -11 | KCNK9 block conf 34% | Kir21 sel inactive | KCNK9 uninduced 44% | KCNK3 inh conf 114 | KCNK3 noninduced inactive
CN(CC(=O)Nc1ccccc1Cl)C(=O)C1CSC2(C)CCC(=O)N12 (stereo not drawn)	none (no result: KCNK9 inh, hERG protect, Cl transport mod, KCNQ1 act, KCNQ1 block)
CCCCCCN=C1CC(C)(C)CC(=O)/C1=C(/O)CCC	KCNK9 inh -18, KCNK3 block -10 | KCNK9 block conf 66% | Kir21 sel inactive | KCNK9 uninduced 40% | KCNK3 inh conf 94 | KCNK3 noninduced inactive
CN(C)c1oc(-c2ccccc2Cl)nc1C#N	none

Screening results as filed in PubChem.
